Results on 1 compound are retold here after ChEMBL document CHEMBL1135739, “Radiolabeled amino acids for tumor imaging with PET: radiosynthesis and biological evaluation of 2-amino-3-[18F]fluoro-2-methylpropanoic acid and 3-[18F]fluoro-2-methyl-2-(methylamino)propanoic acid” (J Med Chem, 2002).

Data set [1] is filed under the species Rattus norvegicus. In words: Radioactivity distribution in testis of normal fischer rat after injection of [18F]fluoro-2-methylpropanoic acid after 5 min. The format is ADME, organism-based. To be noted: in vivo. The essentials:
(§1)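 Male Fischer 344 rats (200–250 g), fed ad libitum, under intramuscular ketamine:xylazine anesthesia, got ~85 μCi radiotracer in 0.3 mL sterile water by tail-vein catheter. Groups of four were killed at 5, 30, 60 or 120 min. Dissected tissues were weighed and gamma-counted with dose standards. Counts were decay-corrected and given as %ID/g, mean ± standard error. Tissues were compared by one-way ANOVA.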

For data set [2], the species on record is Rattus norvegicus. The data set is described as follows: Radioactivity distribution in spleen of tumor-bearing fischer rat after injection of [18F]fluoro-2-methylpropanoic acid after 60 min. Type of data set: ADME, organism-based. To be noted: in vivo, 1 h. The essentials:
(§2)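 Male Fischer rats had 4×10^4 9L gliosarcoma cells implanted stereotactically into the brain, 3 mm right of midline, 1 mm anterior to bregma, 5 mm deep. They were used 17–19 days later. Awake, restrained rats got ~35 μCi in 0.3 mL sterile water by tail vein and were killed at 5, 60 or 120 min. Tissues, tumor and contralateral brain were gamma-counted, decay-corrected, as %ID/g, mean ± SE, n = 4–5.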

The species named for data set [3] is Rattus norvegicus. The data set is described as follows: Radioactivity distribution in pancreas of normal fischer rat after injection of [18F]fluoro-2-methylpropanoic acid after 60 min. The format is ADME, organism-based. To be noted: in vivo, 1 h. The essentials: (§3)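 Male Fischer 344 rats (200–250 g), fed ad libitum, anesthetized with intramuscular ketamine:xylazine (1:1, 0.1 mL/100 g). About 85 μCi tracer in 0.3 mL sterile water was given by tail-vein catheter. Groups of four were killed at 5, 30, 60 or 120 min. Tissues were weighed and gamma-counted against dose standards, decay-corrected, and expressed as %ID/g (mean ± standard error).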

The species entered for data set [4] is Rattus norvegicus. In words: Radioactivity distribution in heart of normal fischer rat after injection of [18F]fluoro-2-methylpropanoic acid after 30 min. Type of data set: ADME, organism-based. To be noted: in vivo, 0.5 h. In a few lines:
(§4)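 Normal male Fischer 344 rats (200–250 g), anesthetized with i.m. ketamine:xylazine (1:1), got ~85 μCi of tracer in 0.3 mL sterile water i.v. via tail-vein catheter. Groups of four were killed at 5, 30, 60 or 120 min. Tissues were weighed and gamma-counted against dose standards, and counts were decay-corrected to %ID/g. Results are mean ± standard error (n = 4), compared by one-way ANOVA.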

For data set [5], the species on record is Rattus norvegicus. In words: Radioactivity distribution in liver of tumor-bearing fischer rat after injection of [18F]fluoro-2-methylpropanoic acid after 60 min. To be noted: in vivo, 1 h. The format is ADME, organism-based. The essentials: (§5)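 Male Fischer 344 rats carried intracranial 9L gliosarcoma, stereotactically implanted (4×10^4 cells) and used 17–19 days later. Awake, restrained animals received about 35 μCi tracer in 0.3 mL sterile water via the tail vein and were killed at 5, 60 or 120 min (n = 4–5). Tissues were weighed, gamma-counted, decay-corrected and reported as %ID/g ± standard error.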

For data set [6], the species on record is Rattus norvegicus. The data set is described as follows: Radioactivity distribution in spleen of normal fischer rat after injection of [18F]fluoro-2-methylpropanoic acid after 120 min. The format is ADME, organism-based. To be noted: in vivo, 2 h. In a few lines: as §1
The species entered for data set [7] is Rattus norvegicus. In words: Radioactivity distribution in kidney of tumor-bearing fischer rat after injection of [18F]fluoro-2-methylpropanoic acid after 120 min. The format is ADME, organism-based. To be noted: in vivo, 2 h. In a few lines: as §5
Data set [8] is filed under the species Rattus norvegicus. The data set is described as follows: Radioactivity distribution in heart of normal fischer rat after injection of [18F]fluoro-2-methylpropanoic acid after 120 min. To be noted: in vivo, 2 h. Type of data set: ADME, organism-based. The essentials: as §4
For data set [9], the species on record is Rattus norvegicus. In words: Radioactivity distribution in muscle of tumor-bearing fischer rat after injection of [18F]fluoro-2-methylpropanoic acid after 60 min. The format is ADME, organism-based, Muscle tissue. To be noted: in vivo, 1 h. In a few lines:
as §5

Data set [10] is filed under the species Rattus norvegicus. The data set is described as follows: Radioactivity distribution in pancreas of normal fischer rat after injection of [18F]fluoro-2-methylpropanoic acid after 120 min. Type of data set: ADME, organism-based. To be noted: in vivo, 2 h. The essentials: as §3
For data set [11], the species on record is Rattus norvegicus. The data set is described as follows: Radioactivity distribution in heart of tumor-bearing fischer rat after injection of [18F]fluoro-2-methylpropanoic acid after 120 min. To be noted: in vivo, 2 h. The format is ADME, organism-based. In a few lines:
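Male Fischer 344 rats carried intracranial 9L gliosarcoma, implanted stereotactically (4×10^4 cells) and used 17–19 days later. Awake restrained rats got ~35 μCi of tracer in 0.3 mL sterile water by tail-vein injection and were killed at 5, 60 or 120 min. Tissues were weighed and gamma-counted, and counts were decay-corrected to %ID/g. Results are mean ± standard error; n = 4 at 5 and 120 min, n = 5 at 60 min.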

For data set [12], the species on record is Rattus norvegicus. In words: Radioactivity distribution in testis of tumor-bearing fischer rat after injection of [18F]fluoro-2-methylpropanoic acid after 5 min. The format is ADME, organism-based. To be noted: in vivo. The essentials:
as §2

In the case of `CC(N)(C[18F])C(=O)O.Cl` (configuration not stated), the ID/g in the data set listed under Rattus norvegicus [1] is recorded as 0.17%; in the data set listed under Rattus norvegicus [2], 0.55%; in the data set listed under Rattus norvegicus [3], 2.95%; in the data set filed under Rattus norvegicus [4], 0.29%; in the data set filed under Rattus norvegicus [5], 0.66%; in the data set listed under Rattus norvegicus [6], 0.33%. In addition, the ID/g was found to be 3.64% in the data set filed under Rattus norvegicus [7]; 0.23% in the data set filed under Rattus norvegicus [8]; 0.31% in the data set filed under Rattus norvegicus [9]; 2.48% in the data set filed under Rattus norvegicus [10]; 0.22% in the data set listed under Rattus norvegicus [11]; 0.22% in the data set filed under Rattus norvegicus [12].
